According to ChEMBL document CHEMBL5724801, “EUbOPEN Chemogenomics Library - Multiplex” (2024):
Several values for one entry are separate records, joined by “and”; a condition that tells them apart may be missing. Identical values can stand only once.

Tested on: U2OS
Assay: Multiplex assay against U2OS
Type: toxicity, cell-based
Conditions: human
In short: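 Compound was added to live cells that had been stained at seeding with Hoechst33342, BioTracker Green Microtubule Cytoskeleton Dye, MitoTracker Red and Annexin V Alexa Fluor 680, and imaging followed on a CQ1 microscope at 37°C and 5% CO2. CellPathfinder machine-learning gating divided cells into Hoechst high-intensity objects or normal cells, normal cells into healthy, pyknosed or fragmented nuclei, and pyknosed cells into mitotic or apoptotic. Tubulin, mitochondrial-mass and membrane-permeability phenotypes are per cents of healthy-nucleus cells.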

[1] = 12 h, 1 µM, compound concentration 1 uM
[2] = 12 h, 10 µM, compound concentration 10 uM
[3] = 24 h, 1 µM, compound concentration 1 uM
[4] = 24 h, 10 µM, compound concentration 10 uM
[5] = 48 h, 1 µM, compound concentration 1 uM
[6] = 48 h, 10 µM, compound concentration 10 uM

## CCc1nn2c(C)cc(C)nc2c1Cc1ccc(-c2nnc(C3CCNCC3)o2)cc1
[1]
  Population Apoptotic (%): 42% and 85%
  Population Healthy Nuclei (%): 60% and 84%
  Population Hoechst High Intensity Objects (%): 3% and 2%
  Population Membrane Permeable-Phenotype (%): 12% and 14%
  Population Mitochondria Different-Phenotype (%): 10% and 17%
  Population Normal (%): 96% and 97%
  Population Pyknosed Nuclei (%): 10% and 6%
  Population Tubulin-Different-Phenotype (%): 11% and 4%
  Total Cell Count: 251 and 110
[2]
  Population Apoptotic (%): 68% and 77%
  Population Fragmented Nuclei (%): 24% and 8%
  Population Healthy Nuclei (%): 55% and 76%
  Population Hoechst High Intensity Objects (%): 5% and 2%
  Population Membrane Permeable-Phenotype (%): 26% and 30%
  Population Mitochondria Different-Phenotype (%): 43% and 62%
  Population Mitotic Cells (%): 31% and 22%
  Population Normal (%): 94% and 97%
  Population Pyknosed Nuclei (%): 20% and 14%
  Population Tubulin-Different-Phenotype (%): 28% and 44%
  Total Cell Count: 214 and 129
[3]
  Population Apoptotic (%): 80% and 87%
  Population Fragmented Nuclei (%): 26% and 13%
  Population Healthy Nuclei (%): 63% and 80%
  Population Hoechst High Intensity Objects (%): 2% and 3%
  Population Membrane Permeable-Phenotype (%): 4% and 7%
  Population Mitochondria Different-Phenotype (%): 6% and 12%
  Population Mitotic Cells (%): 20% and 12%
  Population Normal (%): 97% and 96%
  Population Pyknosed Nuclei (%): 10% and 6%
  Population Tubulin-Different-Phenotype (%): 3%
  Total Cell Count: 296 and 130
[4]
  Population Apoptotic (%): 77% and 71%
  Population Fragmented Nuclei (%): 24% and 15%
  Population Healthy Nuclei (%): 55% and 71%
  Population Hoechst High Intensity Objects (%): 3%
  Population Membrane Permeable-Phenotype (%): 9% and 16%
  Population Mitochondria Different-Phenotype (%): 40% and 61%
  Population Mitotic Cells (%): 22% and 28%
  Population Normal (%): 96%
  Population Pyknosed Nuclei (%): 19% and 13%
  Total Cell Count: 236 and 163
[5]
  Population Apoptotic (%): 90% and 85%
  Population Fragmented Nuclei (%): 17% and 12%
  Population Healthy Nuclei (%): 71% and 72%
  Population Hoechst High Intensity Objects (%): 2%
  Population Membrane Permeable-Phenotype (%): 6% and 7%
  Population Mitochondria Different-Phenotype (%): 2% and 6%
  Population Mitotic Cells (%): 10% and 14%
  Population Normal (%): 97%
  Population Pyknosed Nuclei (%): 10% and 14%
  Population Tubulin-Different-Phenotype (%): 4%
  Total Cell Count: 376 and 187
[6]
  Population Apoptotic (%): 82% and 75%
  Population Fragmented Nuclei (%): 24% and 12%
  Population Healthy Nuclei (%): 55% and 71%
  Population Hoechst High Intensity Objects (%): 2%
  Population Membrane Permeable-Phenotype (%): 10% and 22%
  Population Mitochondria Different-Phenotype (%): 29% and 31%
  Population Mitotic Cells (%): 17% and 24%
  Population Normal (%): 97%
  Population Pyknosed Nuclei (%): 19% and 15%
  Total Cell Count: 290 and 219

## CSc1ccccc1N1CCN(CCCCCC(=O)NC2CCCc3ccccc32)CC1.Cl (configuration not stated)
[1]
  Population Apoptotic (%): 62% and 36%
  Population Fragmented Nuclei (%): 22% and 24%
  Population Healthy Nuclei (%): 61% and 63%
  Population Hoechst High Intensity Objects (%): 9% and 3%
  Population Membrane Permeable-Phenotype (%): 73% and 51%
  Population Mitochondria Different-Phenotype (%): 71% and 85%
  Population Mitotic Cells (%): 37% and 63%
  Population Normal (%): 90% and 96%
  Population Pyknosed Nuclei (%): 15% and 11%
  Population Tubulin-Different-Phenotype (%): 88% and 72%
  Total Cell Count: 222 and 101
[2]
  Population Apoptotic (%): 70% and 84%
  Population Fragmented Nuclei (%): 41% and 23%
  Population Healthy Nuclei (%): 39% and 55%
  Population Hoechst High Intensity Objects (%): 8% and 4%
  Population Membrane Permeable-Phenotype (%): 67% and 60%
  Population Mitochondria Different-Phenotype (%): 90% and 92%
  Population Mitotic Cells (%): 29% and 16%
  Population Normal (%): 91% and 95%
  Population Pyknosed Nuclei (%): 18% and 21%
  Population Tubulin-Different-Phenotype (%): 96% and 98%
  Total Cell Count: 221 and 125
[3]
  Population Apoptotic (%): 54% and 58%
  Population Fragmented Nuclei (%): 22% and 25%
  Population Healthy Nuclei (%): 60% and 58%
  Population Hoechst High Intensity Objects (%): 6% and 2%
  Population Membrane Permeable-Phenotype (%): 63% and 46%
  Population Mitochondria Different-Phenotype (%): 63% and 74%
  Population Mitotic Cells (%): 45% and 41%
  Population Normal (%): 94% and 97%
  Population Pyknosed Nuclei (%): 17% and 15%
  Population Tubulin-Different-Phenotype (%): 75% and 63%
  Total Cell Count: 250 and 111
[4]
  Population Apoptotic (%): 89% and 94%
  Population Fragmented Nuclei (%): 44% and 19%
  Population Healthy Nuclei (%): 28% and 44%
  Population Hoechst High Intensity Objects (%): 6% and 10%
  Population Membrane Permeable-Phenotype (%): 79% and 90%
  Population Mitochondria Different-Phenotype (%): 81% and 56%
  Population Mitotic Cells (%): 10% and 5%
  Population Normal (%): 93% and 89%
  Population Pyknosed Nuclei (%): 26% and 37%
  Population Tubulin-Different-Phenotype (%): 91% and 97%
  Total Cell Count: 219 and 112
[5]
  Population Apoptotic (%): 64% and 95%
  Population Fragmented Nuclei (%): 25% and 28%
  Population Healthy Nuclei (%): 53% and 52%
  Population Hoechst High Intensity Objects (%): 8% and 5%
  Population Membrane Permeable-Phenotype (%): 42% and 41%
  Population Mitochondria Different-Phenotype (%): 56% and 63%
  Population Normal (%): 91% and 94%
  Population Pyknosed Nuclei (%): 21% and 18%
  Population Tubulin-Different-Phenotype (%): 50% and 44%
  Total Cell Count: 272 and 137
[6]
  Population Apoptotic (%): 98% and 100%
  Population Fragmented Nuclei (%): 43% and 25%
  Population Healthy Nuclei (%): 18% and 20%
  Population Hoechst High Intensity Objects (%): 15% and 11%
  Population Membrane Permeable-Phenotype (%): 77% and 85%
  Population Mitochondria Different-Phenotype (%): 33% and 45%
  Population Mitotic Cells (%): 1% and 0%
  Population Normal (%): 84% and 88%
  Population Pyknosed Nuclei (%): 38% and 54%
  Population Tubulin-Different-Phenotype (%): 75% and 95%
  Total Cell Count: 232 and 109
